Results from different studies.
Compare with care: the assays were run in different laboratories.
Target: Serine/threonine-protein kinase Sgk2 (SGK2, Homo sapiens, UniProt Q9HBY8)
One construct used (Q9HBY8 1-367): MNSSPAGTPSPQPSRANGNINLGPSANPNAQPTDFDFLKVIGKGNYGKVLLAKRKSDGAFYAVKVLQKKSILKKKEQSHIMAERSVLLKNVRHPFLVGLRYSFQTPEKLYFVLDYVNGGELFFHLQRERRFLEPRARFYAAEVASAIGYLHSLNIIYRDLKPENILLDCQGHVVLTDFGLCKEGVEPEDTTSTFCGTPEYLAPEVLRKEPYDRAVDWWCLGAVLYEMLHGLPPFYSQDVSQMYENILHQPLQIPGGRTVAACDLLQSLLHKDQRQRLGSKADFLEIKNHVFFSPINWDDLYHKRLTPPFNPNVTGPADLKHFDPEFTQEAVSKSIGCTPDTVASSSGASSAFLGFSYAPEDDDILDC

`COc1cc2ncnc(Nc3ccc(Oc4ccccc4)cc3C)c2cc1OC` has an inhibition of -4% (enzyme activity, inhibitor; 1 µM).
`CO[C@H]1CC[C@H](CNc2ccc(S(=O)(=O)NC(=O)c3ccc(N4CCN(CC5=C(c6ccc(Cl)cc6)CC(C)(C)CC5)CC4)cc3Oc3cnc4[nH]ccc4c3)cc2[N+](=O)[O-])CC1` has a remaining binding of 91% (cell-free assay, competition with immobilised ligand; 1 µM).
`CNC(=O)c1cc(Oc2ccc(NC(=O)Nc3ccc(Cl)c(C(F)(F)F)c3)cc2)ccn1` has an inhibition of 3% (enzyme activity, inhibitor; 0.3 µM).
`Cc1ccc(NC(=O)c2ccc(C)c(C(F)(F)F)c2)cc1C#Cc1nn(C2CCC(O)CC2)c2ncnc(N)c12` (stereo not shown) has a remaining signal of 97% (cell-free assay; 10 µM).
`O=C(NS(=O)(=O)c1ccc(NCC2CCOCC2)c([N+](=O)[O-])c1)c1ccc(N2CCN(Cc3ccc(C(F)(F)F)cc3-c3ccc(Cl)cc3)CC2)cc1Oc1cnc2[nH]ccc2c1` has a remaining binding of 100% (cell-free assay, competition with immobilised ligand; 1 µM).
For `Cc1cc(NC(=O)c2cccc3cc(-c4cccc5[nH]nc(N)c45)ccc23)ccc1F`, the activity vs control was 76% (enzyme activity, inhibitor; 0.1 µM).
`Cc1ccc(Nc2nccc(N(C)c3ccc4c(C)n(C)nc4c3)n2)cc1S(N)(=O)=O` gave an inhibition of 10% (enzyme activity, inhibitor; 10 µM).
The remaining binding of `CC(=O)c1c(NS(C)(=O)=O)c2cc(-c3ccc(Cl)cc3)c(-c3ccc(Cl)cc3Cl)nc2n(C)c1=O` is reported as 92% (cell-free assay, competition with immobilised ligand; 1 µM).
The remaining activity of `O=C(Nc1cnn(-c2csc(C(=O)NC3COC3)c2)c1)Nc1ccccc1Cl` is reported as 101% (enzyme activity, inhibitor; 5 µM).
With `CCN(CC)CCNC(=O)c1c(C)[nH]c(/C=C2\C(=O)Nc3ccc(F)cc32)c1C` the inhibition was 48% (enzyme activity, inhibitor; 10 µM).
`CCCS(=O)(=O)Nc1ccc(F)c(C(=O)c2c[nH]c3ncc(-c4ccc(Cl)cc4)cc23)c1F` has an inhibition of less than 10% (enzyme activity, inhibitor; 1 µM).
`Cc1ccc(C(=O)Nc2ccc(CN3CCN(C)CC3)c(C(F)(F)F)c2)cc1C#Cc1cnc2cccnn12` gave a remaining activity of 76% (enzyme activity, inhibitor; 23.5 nM).
For `CC(C)(C)c1nc2c(s1)c1nc(N)ncc1c1ccc(NS(=O)(=O)c3c(F)cccc3F)c(F)c12`, the remaining activity was 91% (enzyme activity, inhibitor, radiometric; 1 µM).
The remaining binding of `CNC(=O)Nc1ccc2c(c1)CC[C@@]21OC(=O)N(CC(=O)N(Cc2ccc(F)cc2)[C@@H](C)C(F)(F)F)C1=O` is reported as 100% (cell-free assay, competition with immobilised ligand; 1 µM).
`Nc1ncnc2occ(-c3ccc(NC(=O)Nc4cc(C(F)(F)F)ccc4F)cc3)c12` gave a remaining signal of 13% (cell-free assay, inhibitor; 20 µM).
With `CCN(CC)c1ccc(C2=NNC(=O)CC2C)cc1[N+](=O)[O-]` (stereo not shown) the remaining activity was 104% (enzyme activity, inhibitor; 10 µM).
`CCCOc1ccc(OC)c(F)c1C(=O)c1ccc(C(=O)N[C@@H]2CNC[C@H]2NC(=O)c2ccc3[nH]ncc3c2)cc1` gave a remaining activity of 72% (enzyme activity, inhibitor; 50 nM).
`CNc1cccc2cc(C(=O)Nc3ccc(C(=O)O)cc3)c(=O)[nH]c12` gave an inhibition of -1.2% (enzyme activity, inhibitor; 10 µM).
For `CCc1ccccc1C(=O)Nc1n[nH]c2c(C)c(F)c(C3C(C#N)=C(C)N(C)C(C)=C3C#N)cc12`, the remaining binding was 100% (cell-free assay, competition with immobilised ligand; 1 µM).
For `N#CCCc1ccc2c(c1)-c1[nH]c3ccc([N+](=O)[O-])cc3c1CC(=O)N2`, the remaining signal was 114% (cell-free assay; 0.5 µM).
`CCC(=N\O)/C(C)=C/c1ccc(F)cc1` has a remaining binding of 78% (cell-free assay, competition with immobilised ligand; 1 µM).
With `Cn1cnc(Br)c1C1=CN(c2ncnc3[nH]cnc23)CCS1` the inhibition was 82.2% (enzyme activity, inhibitor, radiometric; 2 µM).
